# Experiments:
# [1] = system: Notch-independent cell lines (refractory to DAPT); experiment: Colony formation assay, Notch-independent cell lines; assay type: cell-based, human; conditions: cells refractory to DAPT
# [2] = system: HES1 promoter occupancy in OE33 and 786-0 cells; experiment: ChIP assay on the HES1 promoter; assay type: cell-based, human; conditions: DAPT 15 μM, IMR-1 25 μM
# Procedure, shortened: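 OE33 and 786-0 cells were exposed to DAPT, test compound or DMSO vehicle. Chromatin immunoprecipitation used the indicated antibodies against NTC components, and HES1 promoter occupancy was assessed.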
# Notch1 (NICD) = Notch1 (NICD) (Homo sapiens, UniProt P46531); experiment: Surface plasmon resonance, binding to NICD; conditions: for mode of binding to Notch1: SPR sensorgrams, dissociation to baseline; for Kd: SPR, equilibrium approach, 1:1 binding model, wild type NICD
# Procedure, shortened: (§1)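 NICD (wild type or point mutant) was amine-coupled to a CM5 chip. Runs were on a Biacore T200 at 25 °C in 10 mM PBS pH 7.5 with 5% DMSO as running buffer. Signals were corrected against a DMSO control. Dissociation was followed under buffer flow. KD came from equilibrium response (Req) versus test compound concentration, fitted to a 1:1 binding model.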
# [3] = target: Notch ternary complex (CSL, Notch1, Maml1 on DNA) (Homo sapiens, UniProt P46531); experiment: in vitro Notch ternary complex; assay type: biochemical; conditions: for IC50: in vitro NTC assay, dose-response
# [4] = Plasma pharmacokinetic profile in mice; assay type: in vivo, male C57 BL/6 mice; conditions: for signal in plasma: after IMR-1 i.v. 2 mg/kg and i.p. 100 mg/kg, any time point
# Procedure, shortened: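 Male C57BL/6 mice received a single test compound dose, either 2 mg/kg i.v. or 100 mg/kg i.p. Plasma was analysed by mass spectrometry (m/z) for parent and acid metabolite. Metabolite PK parameters (Tmax, T1/2, CL, Vss) were calculated on the parent dose. Clearance was referenced to 90 mL/min/kg liver blood flow, and Vss to 0.7 L/kg total body water.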
# NICD R2096A = NICD R2096A (Homo sapiens, UniProt P46531, R2095A); experiment: Surface plasmon resonance, binding to mutated NICD; conditions: SPR, R2096 substituted by alanine
# Procedure, shortened: as §1
# D. rerio (zebrafish) = experiment: Somite formation in zebrafish embryos; assay type: in vivo; conditions: embryos soaked in 40 μM IMR-1
# Procedure, shortened: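 Zebrafish embryos were exposed to test compound at 8 hpf and examined at 13 hpf in coronal view for somites. Controls were untreated, DMSO vehicle, and 100 pg human Notch1 intracellular domain mRNA-injected embryos. The percentage of embryos with somites was scored and compared by Fisher's exact test.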
# NICD R2105A = NICD R2105A (Homo sapiens, UniProt P46531, R2104A); experiment: Surface plasmon resonance, binding to mutated NICD; conditions: SPR, R2105 substituted by alanine
# Procedure, shortened: as §1
# NICD R2071A = NICD R2071A (Homo sapiens, UniProt P46531, R2070A); experiment: Surface plasmon resonance, binding to mutated NICD; conditions: SPR
# Procedure, shortened: as §1
# [5] = system: NICD in OE33 and 786-0 cells; experiment: Western analysis of NICD levels; assay type: cell-based, human; conditions: Western analysis of lysates from ChIP assay cells
# Procedure, shortened: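 Lysates came from the same treated OE33 and 786-0 cells used for ChIP (DAPT 15 μM, test compound 25 μM, or DMSO). Western blots were probed with anti-Notch1, anti-cleaved Notch1 (Val1744) and anti-GAPDH antibodies.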
# NICD R2061A = NICD R2061A (Homo sapiens, UniProt P46531, R2060A); experiment: Surface plasmon resonance, binding to mutated NICD; conditions: SPR
# Procedure, shortened: as §1
# [6] = system: Notch target genes (Hes-1, Hey-L) in OE33 and 786-0 cells; experiment: RT-qPCR analysis of Notch target genes; assay type: cell-based, human
# Procedure, shortened: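 OE33 and 786-0 cells were treated, then Hes-1 and Hey-L were measured by reverse transcription and TaqMan qPCR. Values were normalized to TBP and HPRT and expressed relative to vehicle (DMSO) control set to 1.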
# [7] = system: OE19 human esophageal adenocarcinoma cells; experiment: OE19 xenograft model in nude mouse; assay type: in vivo; conditions: 15 mg/kg
# Procedure, shortened: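 Nude mice received 5 × 10^6 OE19 cells in the flank, and tumors developed over 4 weeks. Mice were treated with test compound at 15 mg/kg or DMSO control. Tumor establishment and body weight were monitored through treatment.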
# [8] = system: patient-derived esophageal adenocarcinoma xenograft (EAC29 and EAC47); experiment: Patient-derived esophageal adenocarcinoma xenograft; assay type: in vivo
# Procedure, shortened: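 Patient-derived esophageal adenocarcinoma tumors were grown in NSG mice to 200 mm3 before treatment began. Mice then received daily i.p. doses of test compound (15 mg/kg), comparator inhibitor (20 mg/kg) or DMSO vehicle. After 24 days, tumors were harvested. Notch target gene transcription was measured by RT-qPCR (TaqMan) and normalized to TBP and HPRT.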
# [9] = IMR-1A after IMR-1 i.p. 100 mg/kg, mice plasma
# Chain of Notch ternary complex (CSL, Notch1, Maml1 on DNA) (P46531 1754-2555 limits assumed): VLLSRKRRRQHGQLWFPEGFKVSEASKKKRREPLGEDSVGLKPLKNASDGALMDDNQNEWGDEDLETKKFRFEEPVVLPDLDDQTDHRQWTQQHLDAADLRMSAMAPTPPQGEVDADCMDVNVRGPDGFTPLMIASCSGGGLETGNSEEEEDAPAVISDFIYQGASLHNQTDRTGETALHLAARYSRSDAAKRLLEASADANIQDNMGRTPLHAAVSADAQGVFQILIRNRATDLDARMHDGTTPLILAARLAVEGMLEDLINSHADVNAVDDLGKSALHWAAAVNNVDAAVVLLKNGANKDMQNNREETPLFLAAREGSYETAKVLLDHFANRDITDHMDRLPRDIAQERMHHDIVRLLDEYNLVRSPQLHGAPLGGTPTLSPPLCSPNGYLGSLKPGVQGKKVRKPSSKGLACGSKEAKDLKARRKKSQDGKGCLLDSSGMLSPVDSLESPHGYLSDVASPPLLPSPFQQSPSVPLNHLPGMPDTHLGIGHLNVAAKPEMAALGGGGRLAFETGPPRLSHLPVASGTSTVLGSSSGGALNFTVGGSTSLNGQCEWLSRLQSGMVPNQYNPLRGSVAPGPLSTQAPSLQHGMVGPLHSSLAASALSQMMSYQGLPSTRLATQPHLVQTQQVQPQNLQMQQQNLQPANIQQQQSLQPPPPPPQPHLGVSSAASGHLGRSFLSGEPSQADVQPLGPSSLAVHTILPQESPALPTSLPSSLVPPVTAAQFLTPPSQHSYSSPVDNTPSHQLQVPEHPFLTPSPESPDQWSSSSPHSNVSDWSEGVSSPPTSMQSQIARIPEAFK
# Chain of Notch ternary complex (CSL, Notch1, Maml1 on DNA) (Q06330 whole entry partner): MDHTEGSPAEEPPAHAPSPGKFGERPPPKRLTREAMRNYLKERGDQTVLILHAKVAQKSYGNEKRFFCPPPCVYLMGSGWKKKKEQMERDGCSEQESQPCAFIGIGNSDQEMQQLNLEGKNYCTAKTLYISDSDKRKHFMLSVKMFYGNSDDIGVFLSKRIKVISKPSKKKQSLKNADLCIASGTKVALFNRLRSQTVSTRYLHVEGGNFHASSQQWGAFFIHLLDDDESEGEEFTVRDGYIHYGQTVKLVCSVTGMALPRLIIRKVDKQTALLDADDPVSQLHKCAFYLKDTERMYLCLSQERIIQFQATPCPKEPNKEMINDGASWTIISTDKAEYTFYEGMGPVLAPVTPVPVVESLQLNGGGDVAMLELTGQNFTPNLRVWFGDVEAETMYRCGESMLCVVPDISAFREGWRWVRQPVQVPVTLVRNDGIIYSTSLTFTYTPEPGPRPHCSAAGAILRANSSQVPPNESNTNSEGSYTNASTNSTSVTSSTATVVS
# Chain of Notch1 (NICD) (P46531 1754-2555 limits assumed): as the sequence (P46531 1754-2555 limits assumed) above
# Chain of NICD R2061A (P46531 1754-2555 R2060A): as the sequence (P46531 1754-2555 limits assumed) above, with R307A counted along it
# Chain of NICD R2071A (P46531 1754-2555 R2070A): as the sequence (P46531 1754-2555 limits assumed) above, with R317A counted along it
# Chain of NICD R2096A (P46531 1754-2555 R2095A): as the sequence (P46531 1754-2555 limits assumed) above, with R342A counted along it
# Chain of NICD R2105A (P46531 1754-2555 R2104A): as the sequence (P46531 1754-2555 limits assumed) above, with R351A counted along it
molecule,measurement,setting,value
"C[C@H](NC(=O)Cc1cc(F)cc(F)c1)C(=O)N[C@H](C(=O)OC(C)(C)C)c1ccccc1 [DAPT, reference compound]",colony formation,[1],refractory
same,occupancy of Maml1 on the HES1 promoter,[2],decreased the occupancy
same,occupancy of Notch1 on the HES1 promoter,[2],decreased the occupancy
COc1cc(/C=C2/SC(=S)NC2=O)ccc1OCC(=O)O [IMR-1A],mode of binding to Notch1,Notch1 (NICD),"non-covalent, reversible binding"
same,Kd,Notch1 (NICD),2.9 ± 0.6 µM
same,increase in potency with respect to IMR-1,[3]; in vitro NTC assay IC50,50 fold
same,IC50,[3],0.5 µM
same,T1/2,[4]; [9],6.16 h
same,Tmax,[4]; [9],30 min
same,Vss relative to normal volume of total body water (0.7 L/kg),[4]; IMR-1A after IMR-1 i.v. 2 mg/kg,~ 4 fold
same,T1/2,"[4]; IMR-1A after IMR-1 i.v. 2 mg/kg, mice plasma",2.22 h
same,CL,"[4]; IMR-1A after IMR-1 i.v. 2 mg/kg, mice plasma, 2 mg/kg",7 mL/min/kg
same,time up to which plasma concentrations were quantifiable,[4]; after IMR-1 i.p. 100 mg/kg,up to 24 h
same,signal in plasma,[4],present
IMR-1,colony formation,[1],equally resistant
same,effect of mutation on affinity,NICD R2096A,No effect
same,embryos with disruption of somite formation,D. rerio (zebrafish),69.7%
same,effect of mutation on affinity,NICD R2105A,No effect
same,Kd,NICD R2071A; NICD R2071A,38.7 µM
same,decrease in affinity relative to wild type NICD,NICD R2071A; R2071 replaced with alanine,approximately 5 fold
same,mode of binding to Notch1,Notch1 (NICD),"non-covalent, reversible binding"
same,Kd,Notch1 (NICD),11 ± 3 µM
same,levels of NICD in cells,[5],does not change
same,Kd,NICD R2061A; NICD R2061A,35.6 µM
same,decrease in affinity relative to wild type NICD,NICD R2061A; R2061 replaced with alanine,approximately 5 fold
same,occupancy of Maml1 on the HES1 promoter,[2],decreased the occupancy
same,occupancy of Notch1 on the HES1 promoter,[2],did not affect the occupancy
same,IC50,[3],26 µM
same,Notch target gene transcription,"[6]; Hes-1, Hey-L, OE33 and 786-0",dose-dependent decrease
same,transcription of the housekeeping gene HPRT,[6]; treated cells,unaltered
same,signal in plasma,[4],no signal was detected
same,clinical signs,"[4]; single i.v. 2 mg/kg and i.p. 100 mg/kg, through last sample withdrawal",did not induce any clinical signs
same,adverse effects,[7],no observable adverse effects
same,tumor establishment,"[7]; nude mouse, OE19 cells, 4 weeks",readily blocks tumor establishment
same,body weight,[7]; throughout the treatment course,remained constant
same,"expression level of Notch target genes (Hes1, HeyL, Notch3) in excised tumors","[8]; after 24 days of treatment, both PDX models",dramatically reduced
same,weight loss or visible signs of adverse effects,[8]; daily i.p. 15 mg/kg,without any significant weight loss or other visible signs of adverse effects
same,PDX tumor growth,"[8]; daily i.p., IMR-1 15 mg/kg or DAPT 20 mg/kg, 24 days, vs DMSO",significantly abrogated growth
same,general toxicity upon in vivo treatment,"[8]; in vivo treatment, summary statement",no general toxicity was observed
